In ChEMBL document CHEMBL4049428, “Exploring Derivatives of Quinazoline Alkaloid l-Vasicine as Cap Groups in the Design and Biological Mechanistic Evaluation of Novel Antitumor Histone Deacetylase Inhibitors” (J Med Chem, 2017):

Tests used:
Homo sapiens = organism: Homo sapiens; assay: Inhibition of HDAC in human MOLT4 cells assessed as increase in acetylated H4K5 levels after 48 hrs by Western blot analysis; type: cell-based
Summary of the method: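 Cells seeded 2-4 h, treated 48 h with graded compound concentrations (SAHA control); histones acid-extracted (HEPES pH 9 buffer, 0.2 N HCl, 1 h on ice), Bradford-normalised, resolved on 18% SDS gels, blotted to PVDF, probed for acetyl-H3K18 and acetyl-H4K5 with H3 and β-actin loading controls; ECL detection.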

HL-60 [1] = assay: Induction of mitochondrial membrane potential loss in human HL60 cells assessed as intact mitochondrial membrane potential at 10 uM measured after 48 hrs by Rh123 dye-based flow cytometric analysis (reference value: 91.3%); type: functional
Summary of the method: (§1)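 Cells seeded in 6-well plates 2-4 h, then 48 h with compound; Rh-123 1 µM added for the final half hour; cells centrifuged, washed twice in PBS, resuspended in PBS, and Ψm loss quantified by flow cytometry as percentage of cells.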

MOLT-4 [2] = assay: Induction of mitochondrial membrane potential loss in human MOLT4 cells at 1 uM measured after 48 hrs by Rh123 dye-based flow cytometric analysis (reference value: 9.6%); type: functional; summary of the method: as §1
MOLT-4 [3] = assay: Induction of mitochondrial membrane potential loss in human MOLT4 cells assessed as intact mitochondrial membrane potential at 0.125 uM measured after 48 hrs by Rh123 dye-based flow cytometric analysis (reference value: 90.4%); type: functional; summary of the method: as §1
MOLT-4 [4] = assay: Induction of mitochondrial membrane potential loss in human MOLT4 cells at 10 uM measured after 48 hrs by Rh123 dye-based flow cytometric analysis (reference value: 9.6%); type: functional; summary of the method: as §1
HL-60 [5] = assay: Induction of reactive oxygen species in human HL60 cells at 1 uM measured after 48 hrs by H2DCFDA dye-based flow cytometric analysis (reference value: 0.4%); type: functional
MOLT-4 [6] = assay: Induction of reactive oxygen species in human MOLT4 cells at 5 uM measured after 48 hrs by H2DCFDA dye-based flow cytometric analysis (reference value: 1.1%); type: functional
HL-60 [7] = assay: Induction of DNA damage in human HL60 cells by comet assay; type: functional, cell-based
Summary of the method: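 Alkaline comet assay on HL-60 cells in 0.5% low-melting agarose; lysis 2 h cold (2.5 M NaCl, 100 mM Na2EDTA, 10 mM Tris, pH 10, plus 1% Triton X-100); electrophoresis pH>13, 24 V, 300 mA, 40 min; neutralised pH 7.5, ethidium bromide stained; about 100 cells scored by image analysis, dim light.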

O=C(CCCCCCC(=O)Nc1ccccc1CN1CC[C@H](O)C1)NO
inhibition (Homo sapiens): Dose-dependent effect | Activity (HL-60 [1]): 54.7% | Activity (MOLT-4 [2]): 4.9% | Activity (MOLT-4 [3]): 97.6% | Activity (MOLT-4 [4]): 67.5% | Activity (HL-60 [5]): 0.6% | Activity (MOLT-4 [6]): 1.9% | Activity (HL-60 [7]): Dose-dependent effect
